MrgX1 PAM: human MrgX1 positive allosteric modulation, primary screen. MrgX1-HEK293, Fluo-4 calcium flux, FDSS; hits give high values. B-score at 10 µM. AID 588675. Q96LB2. 0.63% of 310,000 active;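 active = plate-corrected calcium response at least 3 library SD above typical, normal starting fluorescence, not activating the receptor alone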;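 note: compound read alongside a low EC10 to EC30 dose of BAM8-22 agonist; peak minus trough fluorescence over baseline measured at the second addition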
Target sequence (Q96LB2 whole entry, looked up): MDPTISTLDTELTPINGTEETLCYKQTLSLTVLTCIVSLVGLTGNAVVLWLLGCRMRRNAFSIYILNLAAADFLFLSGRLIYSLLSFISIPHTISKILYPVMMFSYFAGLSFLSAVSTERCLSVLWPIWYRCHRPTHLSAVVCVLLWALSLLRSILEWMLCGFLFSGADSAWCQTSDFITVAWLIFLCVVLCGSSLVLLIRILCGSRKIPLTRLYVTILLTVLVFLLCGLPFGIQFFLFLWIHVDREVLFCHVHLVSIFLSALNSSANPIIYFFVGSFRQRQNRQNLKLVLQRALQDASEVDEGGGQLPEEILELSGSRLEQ
MrgX1 ag: activates human MrgX1 receptor signaling; Q96LB2; 0.44% of 310,000 active; AID 588627; MrgX1-HEK293 cells, Fluo-4 calcium fluorescence, agonist mode; hits give high values; B-score at 10 µM;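 active = calcium response B-score plate-corrected fluorescence ratio at least 3 library SD, with starting fluorescence B-score inside 5 SD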
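times = overnight plating, then 30 min 37 °C plus 30 min room-temperature dye loading | assay system = stable human MrgX1 HEK293 cell line | input = fifteen thousand cells per well | signal = kinetic calcium dye fluorescence, Fluo-4 NW | dosing = compound delivered in addition one of three | read-out = B-scored fluorescence response ratio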
RGS4 block: human RGS4 inhibition. HEK293 M3R/RGS4 inducible, Fluo-4 calcium flux; hits give high values; triggered by carbachol at its EC20. 0.45% of 310,000 active. P49798. AID 463165. B-score at 10 µM;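 active = B-score, a plate-corrected calcium signal, over three deviations above library mean, with baseline fluorescence within five deviations of library mean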;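 note: RGS4 expression induced by doxycycline in cells with stable M3 receptor; B-score is computed from the integrated fluorescence ratio over baseline after carbachol; higher B-score means a larger calcium signal and so more RGS4 inhibition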
Target sequence (P49798 whole entry, looked up): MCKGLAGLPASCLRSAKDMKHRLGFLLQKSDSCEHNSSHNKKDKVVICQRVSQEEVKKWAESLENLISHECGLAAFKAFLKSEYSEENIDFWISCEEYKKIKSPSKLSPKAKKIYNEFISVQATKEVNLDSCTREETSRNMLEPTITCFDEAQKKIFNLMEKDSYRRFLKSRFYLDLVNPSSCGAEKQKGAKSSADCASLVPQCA
MrgX1 antag: human MrgX1 receptor antagonism, primary screen; Q96LB2; MRGX1-HEK293 calcium flux, Fluo-4, BAM8-22 antagonism; hits give low values; B-score at 10 µM; 1.3% of 310,000 active; AID 588676;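 active = calcium-response B-score plate-corrected more than 3 library SD below zero, starting fluorescence within 5 deviations, no agonist response on first addition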;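 note: peak minus trough fluorescence over baseline after final BAM8-22 challenge near maximal dose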
RGS4 pot: potentiators or activators of RGS4; HEK293 M3R/inducible RGS4, carbachol calcium flux Fluo4; hits give low values; B-score at 10 µM; 0.92% of 310,000 active; AID 463111;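 active = B-score of the integrated calcium signal more than 4 SD below the library mean, with starting fluorescence not abnormally high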;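 note: negative B-score means reduced calcium response which marks RGS4 activation or potentiation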
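System: HEK293 FlpIn-TREx cells, stable M3R, doxycycline-inducible RGS4. Timing: overnight RGS4 induction, 30 min dye load 37 °C, 20 min compound RT. Also added: carbachol, ECmax concentration. Measured by: Fluo4 fluorescence kinetic imaging of calcium. Evaluation: integrated calcium ratio converted to B score.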
MrgX1 ag confirm: confirmation of human MrgX1 receptor agonists. shares compounds with MrgX1 ag. MrgX1-HEK293, Fluo-4 calcium fluorescence, FDSS. activation, % at 10 µM. 78% of 600 active. AID 602412;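 active = calcium signal rise, corrected for plate position, at least 3 library SD high, with starting brightness within 5 such deviations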; note: reference of the scale not given here
HEK293 Ca flux: MrgX1 antagonist counter-screen hit in parental HEK293 cells | shares compounds with MrgX1 antag | Fluo-4 calcium fluorescence, FDSS | fluorescence ratio F(max-min)/F0 at 10 µM | 2% of 4,000 active;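 active = duplicate-averaged calcium fluorescence ratio at least three times the standard deviation of buffer wells, a nonspecific response in parental cells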
HEK293 Ca counter: counter-screen for MrgX1 allosteric activators: effect in parental HEK293 cells; shares compounds with MrgX1 antag; parental HEK293 calcium flux, Fluo-4 fluorescence ratio; hits give high values; fluorescence ratio F(max-min)/F0 at 10 µM; 0.4% of 4,000 active; AID 624114;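 active = calcium fluorescence ratio, averaged over duplicates, at least 3 SD of the buffer-well ratio, meaning a nonspecific response in receptor-free cells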;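 note: untransfected parental HEK293 lacking MrgX1 used as counterscreen for MrgX1 allosteric activators; fluorescence change taken during the second addition on a kinetic imager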
HEK293 Ca cntr2: counter-screen for MrgX1 activators: effect in parental HEK293 cells | 8.7% of 4,000 active | Fluo-4 calcium fluorescence (FDSS); hits give high values | fluorescence ratio F(max-min)/F0 at 10 µM | shares compounds with MrgX1 antag;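 active = calcium fluorescence ratio at least three times the spread of buffer wells, meaning a non-specific response in parental cells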
Starred values were filed as active, the others as inactive; i = inactive; . = no result given. Compounds with a hit are over-represented: about 3.5% of the library has one in this group of screens.

SMILES	MrgX1 PAM	MrgX1 ag	RGS4 block	MrgX1 antag	RGS4 pot	MrgX1 ag confirm	HEK293 Ca flux	HEK293 Ca counter	HEK293 Ca cntr2
Nc1nc2ccccc2cc1-c1cccs1	i	45*	i	i	i	196%*	i	i	i
CCOc1ccc(C(=O)CCN2CCCCC2)cc1	i	i	i	i	i	.	.	.	.
CCc1ccccc1NC(=O)CSc1nc(-c2ccccc2)nn1C(=O)c1cccc([N+](=O)[O-])c1	i	i	i	i	i	.	.	.	.
Cc1cc(CSC(=N)N)c(CSC(=N)N)cc1C	i	91*	i	i	i	246%*	i	i	i
O=C(O)C/C(=C\c1cc(Cl)c2c(c1)OCO2)c1nc2ccccc2s1	i	35*	i	i	i	91%*	i	i	i
CC1CCc2sc(C(=O)NCCCn3ccnc3)cc2C1 (stereo unspecified)	i	i	i	i	i	.	.	.	.
Cc1sc(NC(=O)C2CCCCC2C(=O)O)c(C(N)=O)c1-c1ccc(C(C)(C)C)cc1 (stereo unspecified)	i	95*	i	i	i	299%*	i	i	68*
O=C(COC(=O)c1ccc2c(=O)n3c(nc2c1)CCC3)Nc1ccc(OC(F)F)cc1	i	i	i	i	i	.	.	.	.
Cc1ccccc1NC(=O)CSc1nc(O)cc(=O)n1C	i	i	i	i	i	.	.	.	.
Cc1cc(N2CCCCC2)nc(N)n1	i	101*	i	i	i	520%*	i	i	123*
COc1ccccc1NC(=O)c1sc2nc(N3CCOCC3)c3c(c2c1N)CCCC3	i	i	i	i	i	.	.	.	.
Cc1cccc(C)c1NC(=O)C(=O)NCCc1c[nH]c2ccccc12	i	41*	i	i	i	i	i	49*	i
O=C(O)c1ccccc1C(=O)c1ccc2c(c1)CCC2	i	i	i	i	i	.	.	.	.
CCCc1[nH]n(-c2nc3ccccc3s2)c(=O)c1C=NCC1CCCO1 (stereo unspecified)	i	51*	i	i	i	187%*	i	i	i
CCCc1cc(=O)oc2cc(C)cc(OCC(=O)NC(Cc3ccc(Cl)cc3)C(=O)O)c12 (stereo unspecified)	i	i	i	i	i	.	.	.	.
O=C(Nc1ccc2oc(-c3ccccc3Cl)nc2c1)c1ncn[nH]1	i	55*	i	i	i	i	i	i	i
O=C(Nc1ccccc1)/C(=C/c1ccccc1)c1ccccc1	i	i	i	i	i	.	.	.	.
CC1CCN(C(=O)COc2ncnc3ccccc23)CC1	i	i	i	i	i	.	.	.	.
CCOc1ccc(C(C)=O)cc1CSC(=N)N	i	30*	i	i	i	164%*	i	i	i
ClCC1=Nc2ccccc2Cc2ccccc21	i	29*	i	i	i	111%*	i	i	i
COc1ccc(-n2c3c(cc(C(=O)Nc4ccc(C)cc4)c2=O)C(=O)CCC3)cc1	i	i	i	i	i	.	.	.	.
COc1ccc(N2C(=O)C3C(C2=O)C(C(=O)c2ccc(Cl)cc2)N2CCCC32)cc1 (stereo unspecified)	i	72*	i	i	i	i	i	i	i
O=C(CCC1CCCC1)c1c(O)c2ccccc2oc1=O	i	87*	i	i	i	564%*	i	i	111*
CC(=Nc1cccc(O)c1)c1sc2ccccc2c1O	i	28*	i	i	i	144%*	i	i	i
Cc1cc(-c2csc(N)n2)c(C)n1C	i	31*	i	i	i	150%*	i	i	i
SMILES	MrgX1 PAM	MrgX1 ag	RGS4 block	MrgX1 antag	RGS4 pot	MrgX1 ag confirm	HEK293 Ca flux	HEK293 Ca counter	HEK293 Ca cntr2
Oc1cccc(Nc2nc(O)c(/C=C3\C=Nc4ccccc43)s2)c1	i	39*	.	i	.	416%*	i	i	76*
Cc1nc2nc(C)c(NS(=O)(=O)c3ccc(CC(C)C)cc3)c(=O)n2[nH]1	i	i	i	i	i	.	.	.	.
COc1ccc(C(=O)OCC(=O)N2CCCC2=O)c(OC)c1	i	i	i	i	i	.	.	.	.
O=C(NC(=S)NNC(=O)c1ccco1)c1ccc(Br)cc1	i	135*	i	i	i	543%*	i	i	98*
CCCCn1c(=O)[nH]c(=O)c2c1ncn2Cc1ccco1	i	i	i	i	i	.	.	.	.
CCOc1ccc(S(=O)(=O)N(CC)CC(=O)NCc2ccncc2)cc1	i	i	i	i	i	.	.	.	.
Cc1nc2c(C#N)cnn2c2c1CCN(Cc1ccccc1)N2C	i	i	i	i	i	.	.	.	.
Cc1ccc(S(=O)(=O)C2CS(=O)(=O)CC2O)cc1 (stereo unspecified)	i	i	i	i	i	.	.	.	.
CCC1c2ccc(C)n2CCN1C(=O)Nc1cc(Cl)ccc1OC (stereo unspecified)	i	33*	i	i	i	i	i	i	i
CCOc1ccc(CCNC(=O)COC(=O)c2ccc(Br)o2)cc1OCC	i	i	i	i	i	.	.	.	.
Cc1ccc(C)c2nc3sc(C(=O)N4CCOCC4)c(N)c3cc12	i	31*	i	i	i	284%*	i	i	82*
Cc1ccccc1C(=O)NCc1nnc(SCC(=O)N2CCN(c3ccccc3)CC2)n1C	i	i	i	i	i	.	.	.	.
COc1ccc(CN(C)S(=O)(=O)c2nnc(NC(=O)c3ccccc3)s2)cc1OC	i	i	i	i	i	.	.	.	.
O=C(O)CCc1ccc(-c2ccc(Cl)cc2)n1Cc1ccco1	i	38*	i	i	i	159%*	i	i	i
O=C(C#Cc1ccccc1)c1ccco1	i	44*	i	i	i	240%*	i	i	i
COc1ccc(S(=O)(=O)N2CCN=C2SCc2cccc(F)c2)cc1	i	i	i	i	i	.	.	.	.

Screening results (PubChem)
